Source: ChEMBL document CHEMBL1127598, “Synthesis of a series of 4-(arylethynyl)-6-chloro-4-cyclopropyl-3,4-dihydroquinazolin-2(1H)-ones as novel non-nucleoside HIV-1 reverse transcriptase inhibitors” (J Med Chem, 1994)
pIC50: −log10 of the molar value. Blank lines part the entries; values can stand above or below the molecule they belong to.

What was measured:
[1] = target: Human immunodeficiency virus type 1 reverse transcriptase (Human immunodeficiency virus 1, UniProt Q72547); experiment: Ability to inhibit HIV-1 Reverse Transcriptase (RT) using an rC-dG template/primer
MT4 [2] = experiment: Compound was evaluated for the anti-viral activity against cultured MT-4 cells; format: functional, Homo sapiens
MT4 [3] = experiment: Concentration of compound which inhibited greater than 95% the spread of infection of cultured MT-4 cells; format: functional, Homo sapiens
Method in brief: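 MT-4 cells infected with HIV-1 strain IIIb. The spread of infection was measured by p24 core antigen ELISA. The CIC95 is the lowest compound concentration that inhibited spread of infection by more than 95%.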

Structure (SMILES): O=C1Nc2ccc(Cl)cc2[C@@](C#Cc2ccccn2)(C2CC2)N1
pIC50 [1]: 7.92

Structure (SMILES): O=C1Nc2ccc(Cl)cc2C(C#Cc2cncnc2)(C2CC2)N1 (stereo not drawn)
pIC50 [1]: 5.82

Structure (SMILES): O=C1Nc2ccc(Cl)cc2[C@](C#Cc2ccccn2)(C2CC2)N1
pIC50 [1]: 5.03

Structure (SMILES): CC(C)=CCN1Cc2cccc3nc(S)n(c23)C[C@H]1C
pIC50 [1]: 7.15 | ClC95 (MT4 [2]): 200 nM

pIC50 [1]: < 5.00
Structure (SMILES): O=C1Nc2ccc(Cl)cc2C(C#Cc2cc([N+](=O)[O-])ccn2)(C2CC2)N1 (stereo not drawn)

Structure (SMILES): O=C1Nc2ccc(Cl)cc2C(C#Cc2ncccn2)(C2CC2)N1 (stereo not drawn)
pIC50 [1]: 6.89

Structure (SMILES): O=C1Nc2ccc(Cl)cc2C(C#Cc2cccnc2)(C2CC2)N1 (stereo not drawn)
pIC50 [1]: 7.19

Structure (SMILES): O=C1Nc2ccc(Cl)cc2C(C#Cc2ccccn2)(C2CC2)N1 (stereo not drawn)
ClC95 (MT4 [3]): 25 nM | pIC50 [1]: 7.63

Structure (SMILES): CN1C(=O)Nc2ccc(Cl)cc2C1(C#Cc1ccccn1)C1CC1 (stereo not drawn)
pIC50 [1]: 7.71

Structure (SMILES): O=C1Nc2ccc(Cl)cc2C(C#Cc2cnccn2)(C2CC2)N1 (stereo not drawn)
pIC50 [1]: 6.57

Structure (SMILES): O=C1Nc2ccc(Cl)cc2C(C#Cc2ccco2)(C2CC2)N1 (stereo not drawn)
pIC50 [1]: 8.04

Structure (SMILES): O=C1Nc2ccc(Cl)cc2C(C#Cc2ccccc2[N+](=O)[O-])(C2CC2)N1 (stereo not drawn)
pIC50 [1]: 7.89

Structure (SMILES): Cc1ccnc2c1NC(=O)c1cccnc1N2C1CC1 [NEVIRAPINE]
ClC95 (MT4 [2]): 100 nM

Structure (SMILES): N#Cc1ccccc1C#CC1(C2CC2)NC(=O)Nc2ccc(Cl)cc21 (stereo not drawn)
pIC50 [1]: 7.97 | ClC95 (MT4 [2]): 12 nM

Structure (SMILES): O=C1Nc2ccc(Cl)cc2C(C#Cc2ccncc2)(C2CC2)N1 (stereo not drawn)
pIC50 [1]: 6.35

Structure (SMILES): CCc1cc(NCc2nc3c(Cl)ccc(Cl)c3o2)c(O)nc1C [L-697661]
ClC95 (MT4 [2]): 50 nM

Structure (SMILES): O=C1Nc2ccc(Cl)cc2C(C#Cc2ccccc2)(C2CC2)N1 (stereo not drawn)
ClC95 (MT4 [3]): 100 nM | pIC50 [1]: 7.75

Structure (SMILES): O=C1Nc2ccc(Cl)cc2C(C#Cc2nccs2)(C2CC2)N1 (stereo not drawn)
pIC50 [1]: 7.96 | ClC95 (MT4 [2]): 12 nM
